Values joined by “and” are separate entries in the source; they are usually repeats but may differ in a detail not shown here. Equal entries are not always repeated.
Experiments:
Type in all cases: toxicity, cell-based
U2OS = assay: Multiplex assay against U2OS; settings: human, number of replicates 2
In short: (§1)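 Per cents of healthy-nucleus cells form the tubulin, mitochondrial-mass and membrane-permeability phenotype values. Live cells were stained at seeding with Hoechst33342, BioTracker Green Microtubule Cytoskeleton Dye, MitoTracker Red and Annexin V Alexa Fluor 680. After compound addition they were imaged on a CQ1 microscope at 37°C and 5% CO2, and CellPathfinder machine-learning gating split them into Hoechst high-intensity objects or normal cells, normal cells into healthy, pyknosed or fragmented nuclei, and pyknosed cells into mitotic or apoptotic.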

HEK-293T = assay: Multiplex assay against HEK293T; settings: human, number of replicates 2; in short: as §1
Fibroblast = assay: Multiplex assay against human fibroblast; settings: number of replicates 2; in short: as §1
[1] = 12 h, 1 µM, compound concentration 1 uM
[2] = 12 h, 10 µM, compound concentration 10 uM
[3] = 24 h, 1 µM, compound concentration 1 uM
[4] = 24 h, 10 µM, compound concentration 10 uM
[5] = 48 h, 1 µM, compound concentration 1 uM
[6] = 48 h, 10 µM, compound concentration 10 uM

## COc1ccc(NC(=O)c2ccc(-c3ccc(-c4noc(C)n4)cc3C)cc2)cc1OCCN(C)C.Cl
U2OS; [1]
  Population Apoptotic (%): 40% and 45%
  Population Healthy Nuclei (%): 61% and 83%
  Population Hoechst High Intensity Objects (%): 0%
  Population Membrane Permeable-Phenotype (%): 5% and 4%
  Population Mitochondria Different-Phenotype (%): 5% and 13%
  Population Mitotic Cells (%): 60% and 55%
  Population Normal (%): 100%
  Population Pyknosed Nuclei (%): 16% and 11%
  Population Tubulin-Different-Phenotype (%): 36% and 40%
U2OS; [2]
  Population Apoptotic (%): 76% and 60%
  Population Fragmented Nuclei (%): 10% and 23%
  Population Healthy Nuclei (%): 43% and 51%
  Population Hoechst High Intensity Objects (%): 1% and 0%
  Population Membrane Permeable-Phenotype (%): 34% and 30%
  Population Mitochondria Different-Phenotype (%): 67% and 85%
  Population Mitotic Cells (%): 23% and 40%
  Population Normal (%): 98% and 100%
  Population Pyknosed Nuclei (%): 46% and 25%
  Population Tubulin-Different-Phenotype (%): 93% and 100%
U2OS; [3]
  Population Apoptotic (%): 55% and 51%
  Population Healthy Nuclei (%): 55% and 78%
  Population Hoechst High Intensity Objects (%): 2% and 0%
  Population Membrane Permeable-Phenotype (%): 5%
  Population Mitochondria Different-Phenotype (%): 15% and 17%
  Population Mitotic Cells (%): 44% and 48%
  Population Normal (%): 97% and 99%
  Population Pyknosed Nuclei (%): 25% and 15%
  Population Tubulin-Different-Phenotype (%): 35% and 34%
U2OS; [4]
  Population Apoptotic (%): 63% and 86%
  Population Fragmented Nuclei (%): 16% and 6%
  Population Healthy Nuclei (%): 32%
  Population Hoechst High Intensity Objects (%): 0%
  Population Membrane Permeable-Phenotype (%): 58% and 79%
  Population Mitochondria Different-Phenotype (%): 75% and 89%
  Population Mitotic Cells (%): 36% and 13%
  Population Normal (%): 100% and 99%
  Population Pyknosed Nuclei (%): 51% and 61%
  Population Tubulin-Different-Phenotype (%): 100% and 98%
U2OS; [5]
  Population Apoptotic (%): 77% and 72%
  Population Fragmented Nuclei (%): 16% and 7%
  Population Healthy Nuclei (%): 65% and 77%
  Population Hoechst High Intensity Objects (%): 2% and 0%
  Population Membrane Permeable-Phenotype (%): 6%
  Population Mitochondria Different-Phenotype (%): 3% and 12%
  Population Mitotic Cells (%): 22% and 27%
  Population Normal (%): 98% and 100%
  Population Pyknosed Nuclei (%): 18% and 15%
  Population Tubulin-Different-Phenotype (%): 37% and 40%
U2OS; [6]
  Population Apoptotic (%): 95% and 98%
  Population Fragmented Nuclei (%): 21% and 14%
  Population Healthy Nuclei (%): 18% and 6%
  Population Hoechst High Intensity Objects (%): 2% and 1%
  Population Membrane Permeable-Phenotype (%): 85% and 92%
  Population Mitochondria Different-Phenotype (%): 71% and 100%
  Population Mitotic Cells (%): 4% and 1%
  Population Normal (%): 97% and 98%
  Population Pyknosed Nuclei (%): 59% and 79%
  Population Tubulin-Different-Phenotype (%): 100% and 92%
HEK-293T; [1]
  Population Apoptotic (%): 44% and 57%
  Population Fragmented Nuclei (%): 3%
  Population Healthy Nuclei (%): 84% and 81%
  Population Hoechst High Intensity Objects (%): 6% and 8%
  Population Membrane Permeable-Phenotype (%): 3% and 4%
  Population Mitochondria Different-Phenotype (%): 26% and 29%
  Population Mitotic Cells (%): 55% and 42%
  Population Normal (%): 93% and 91%
  Population Pyknosed Nuclei (%): 11% and 15%
  Population Tubulin-Different-Phenotype (%): 80% and 75%
  Total Cell Count: 604 and 505
HEK-293T; [2]
  Population Apoptotic (%): 83% and 80%
  Population Fragmented Nuclei (%): 5% and 4%
  Population Healthy Nuclei (%): 51% and 50%
  Population Hoechst High Intensity Objects (%): 19% and 18%
  Population Membrane Permeable-Phenotype (%): 4% and 1%
  Population Mitochondria Different-Phenotype (%): 74% and 77%
  Population Mitotic Cells (%): 16% and 19%
  Population Normal (%): 80% and 81%
  Population Pyknosed Nuclei (%): 43% and 44%
  Population Tubulin-Different-Phenotype (%): 87% and 90%
  Total Cell Count: 326 and 269
HEK-293T; [3]
  Population Apoptotic (%): 55% and 64%
  Population Fragmented Nuclei (%): 5%
  Population Healthy Nuclei (%): 84% and 81%
  Population Hoechst High Intensity Objects (%): 6% and 11%
  Population Membrane Permeable-Phenotype (%): 6% and 3%
  Population Mitochondria Different-Phenotype (%): 19%
  Population Mitotic Cells (%): 44% and 35%
  Population Normal (%): 93% and 88%
  Population Pyknosed Nuclei (%): 10% and 13%
  Population Tubulin-Different-Phenotype (%): 66% and 62%
  Total Cell Count: 768 and 603
HEK-293T; [4]
  Population Apoptotic (%): 82% and 89%
  Population Fragmented Nuclei (%): 6%
  Population Healthy Nuclei (%): 32% and 33%
  Population Hoechst High Intensity Objects (%): 23% and 19%
  Population Membrane Permeable-Phenotype (%): 6% and 0%
  Population Mitochondria Different-Phenotype (%): 74% and 77%
  Population Mitotic Cells (%): 17% and 10%
  Population Normal (%): 76% and 80%
  Population Pyknosed Nuclei (%): 60%
  Population Tubulin-Different-Phenotype (%): 74% and 86%
  Total Cell Count: 296 and 269
HEK-293T; [5]
  Population Apoptotic (%): 43% and 51%
  Population Fragmented Nuclei (%): 10% and 8%
  Population Healthy Nuclei (%): 84% and 83%
  Population Hoechst High Intensity Objects (%): 9% and 10%
  Population Membrane Permeable-Phenotype (%): 5%
  Population Mitochondria Different-Phenotype (%): 3% and 6%
  Population Mitotic Cells (%): 56% and 48%
  Population Normal (%): 90% and 89%
  Population Pyknosed Nuclei (%): 4% and 8%
  Population Tubulin-Different-Phenotype (%): 40% and 41%
  Total Cell Count: 1630 and 1219
HEK-293T; [6]
  Population Apoptotic (%): 86% and 92%
  Population Fragmented Nuclei (%): 8% and 7%
  Population Healthy Nuclei (%): 24% and 19%
  Population Hoechst High Intensity Objects (%): 28% and 22%
  Population Membrane Permeable-Phenotype (%): 3% and 2%
  Population Mitochondria Different-Phenotype (%): 72% and 70%
  Population Mitotic Cells (%): 13% and 7%
  Population Normal (%): 71% and 77%
  Population Pyknosed Nuclei (%): 66% and 72%
  Population Tubulin-Different-Phenotype (%): 84% and 87%
  Total Cell Count: 289 and 271
Fibroblast; [1]
  Population Apoptotic (%): 34% and 50%
  Population Fragmented Nuclei (%): 23% and 26%
  Population Healthy Nuclei (%): 60% and 51%
  Population Hoechst High Intensity Objects (%): 0%
  Population Mitochondria Different-Phenotype (%): 6% and 5%
  Population Mitotic Cells (%): 65% and 50%
  Population Normal (%): 100% and 99%
  Population Pyknosed Nuclei (%): 15% and 21%
  Population Tubulin-Different-Phenotype (%): 39% and 56%
  Total Cell Count: 247 and 176
Fibroblast; [2]
  Population Fragmented Nuclei (%): 14% and 30%
  Population Healthy Nuclei (%): 29% and 48%
  Population Hoechst High Intensity Objects (%): 2% and 0%
  Population Membrane Permeable-Phenotype (%): 14% and 7%
  Population Mitochondria Different-Phenotype (%): 29% and 25%
  Population Normal (%): 97% and 100%
  Population Pyknosed Nuclei (%): 56% and 20%
  Population Tubulin-Different-Phenotype (%): 82% and 72%
  Total Cell Count: 117 and 158
Fibroblast; [3]
  Population Apoptotic (%): 46% and 65%
  Population Fragmented Nuclei (%): 32% and 19%
  Population Healthy Nuclei (%): 58% and 57%
  Population Hoechst High Intensity Objects (%): 2% and 0%
  Population Membrane Permeable-Phenotype (%): 4% and 6%
  Population Mitochondria Different-Phenotype (%): 10% and 9%
  Population Mitotic Cells (%): 53% and 34%
  Population Normal (%): 97% and 99%
  Population Pyknosed Nuclei (%): 9% and 22%
  Population Tubulin-Different-Phenotype (%): 44% and 59%
  Total Cell Count: 288 and 170
Fibroblast; [4]
  Population Apoptotic (%): 94% and 90%
  Population Fragmented Nuclei (%): 13% and 26%
  Population Healthy Nuclei (%): 16% and 10%
  Population Hoechst High Intensity Objects (%): 0%
  Population Mitochondria Different-Phenotype (%): 38% and 83%
  Population Mitotic Cells (%): 5% and 9%
  Population Normal (%): 100%
  Population Pyknosed Nuclei (%): 69% and 62%
  Population Tubulin-Different-Phenotype (%): 72% and 66%
  Total Cell Count: 108 and 116
Fibroblast; [5]
  Population Apoptotic (%): 86% and 73%
  Population Fragmented Nuclei (%): 25% and 32%
  Population Healthy Nuclei (%): 62% and 60%
  Population Hoechst High Intensity Objects (%): 0% and 1%
  Population Membrane Permeable-Phenotype (%): 6% and 1%
  Population Mitochondria Different-Phenotype (%): 6% and 5%
  Population Mitotic Cells (%): 13% and 26%
  Population Normal (%): 100% and 98%
  Population Pyknosed Nuclei (%): 12% and 6%
  Population Tubulin-Different-Phenotype (%): 36% and 23%
  Total Cell Count: 191 and 281
Fibroblast; [6]
  Population Apoptotic (%): 95% and 96%
  Population Fragmented Nuclei (%): 20% and 25%
  Population Healthy Nuclei (%): 15% and 7%
  Population Hoechst High Intensity Objects (%): 0%
  Population Mitochondria Different-Phenotype (%): 18% and 25%
  Population Mitotic Cells (%): 4%
  Population Normal (%): 100%
  Population Pyknosed Nuclei (%): 63% and 66%
  Population Tubulin-Different-Phenotype (%): 81% and 87%
  Total Cell Count: 102 and 112

Source: ChEMBL document CHEMBL5303300, “EUbOPEN Chemogenomics Library - Multiplex” (2023)
